Results from ChEMBL document CHEMBL4017505 (J Med Chem, 2017).
The source made the active and inactive calls. No cut-off for these calls is given here.

Columns and labels:
[1] = molecular target: Kappa-type opioid receptor (Homo sapiens) (UniProt P41145); assay: Agonist activity at human kappa opioid receptor expressed in CHO cell membranes after 60 mins by [35S]GTPgammaS binding assay relative to U69,593; type: functional
Outline: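 Membranes (8–15 μg) from CHO cells stably expressing human KOP, in 20 mM HEPES, 10 mM MgCl2, 100 mM NaCl, pH 7.4. Incubated with 0.05 nM [35S]GTPγS, 10 μM GDP and graded compound for 60 min at 25 °C. Nonspecific binding with 10 μM GTPγS; basal binding without ligand. Filtered and counted. Efficacy given as % stimulation relative to U69,593. Duplicates, ≥3 experiments.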

Mus musculus [2] = assay: Antinociceptive activity in sc dosed CD-1 mouse assessed as inhibition of acetic acid-induced writhing treated 30 mins prior to test followed by acetic acid challenge measured for 10 mins starting 5 mins post acetic acid challenge; type: functional
Outline: (§1)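 Male CD1 mice (30–35 g, 6–8 weeks) given compound or saline sc at 10 μL/g. […] ED50 by Litchfield–Wilcoxon from dose–response. Doses expressed as salts; ≥5 mice per group, each used once.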

Mus musculus [3] = assay: Antinociceptive activity in CD-1 mouse assessed as inhibition of acetic acid-induced writhing at […], sc treated 30 mins prior to test followed by acetic acid challenge measured for 10 mins starting 5 mins post acetic acid challenge in presence of KOP receptor antagonist nor-BNI; type: functional, organism-based
Mus musculus [4] = assay: Toxicity in CD-1 mouse assessed as motor impairment at 5 mg/kg, sc treated 30 mins prior to test by rotarod test; type: organism-based; conditions: in vivo, 0.5 h
Mus musculus [5] = assay: Antinociceptive activity in CD-1 mouse assessed as inhibition of acetic acid-induced writhing at 5 mg/kg, sc treated 30 mins prior to test followed by acetic acid challenge measured for 10 mins starting 5 mins post acetic acid challenge in presence of KOP receptor antagonist nor-BNI; type: functional, organism-based
Outline: (§2)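 Writhing test in male CD1 mice: nor-BNI 20 mg/kg sc given 24 h before sc test compound. Acetic acid 0.6% ip at 25 min after compound; writhes counted for 10 min. Inhibition calculated as % reduction against saline controls. ≥5 mice per group.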

Mus musculus [6] = assay: Toxicity in CD-1 mouse assessed as motor impairment at 10 to 20 mg/kg, sc treated 30 mins prior to test by rotarod test; type: organism-based; conditions: in vivo, 0.5 h
[7] = molecular target: Kappa-type opioid receptor (Homo sapiens) (UniProt P41145)
Mus musculus [8] = assay: Antinociceptive activity in CD-1 mouse assessed as inhibition of acetic acid-induced writhing at 10 mg/kg, sc treated 30 mins prior to test followed by acetic acid challenge measured for 10 mins starting 5 mins post acetic acid challenge; type: functional, organism-based; outline: as §1
Mus musculus [9] = assay: In vivo antagonist activity at kappa opioid receptor in CD-1 mouse assessed as reversal of U50,488-induced inhibition of acetic acid-mediated writhing at 10 mg/kg, sc treated 15 mins prior to U50,488 measured for 10 mins starting 5 mins post acetic acid challenge; type: functional, organism-based
Outline: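 Male CD1 mice received test compound 10 mg/kg sc, then U50,488 2 mg/kg sc 15 min later. Acetic acid 0.6% ip given 25 min after U50,488 dosing; writhes counted for 10 min. Compared with saline controls. ≥5 mice per group, sc volume 10 μL/g.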

Mus musculus [10] = assay: Toxicity in CD-1 mouse assessed as motor impairment at 7.5 mg/kg, sc treated 30 mins prior to test by rotarod test; type: organism-based; conditions: in vivo, 0.5 h
Mus musculus [11] = assay: Antinociceptive activity in CD-1 mouse assessed as inhibition of acetic acid-induced writhing at 1 mg/kg, sc treated 30 mins prior to test followed by acetic acid challenge measured for 10 mins starting 5 mins post acetic acid challenge in presence of KOP receptor antagonist nor-BNI; type: functional, organism-based; outline: as §2
Mus musculus [12] = assay: Toxicity in CD-1 mouse assessed as motor impairment at […], sc treated 30 mins prior to test by rotarod test; type: organism-based; conditions: in vivo, 0.5 h
Mus musculus [13] = assay: Toxicity in CD-1 mouse assessed as motor impairment at 15 mg/kg, sc treated 30 mins prior to test by rotarod test; type: organism-based; conditions: in vivo, 0.5 h
Mus musculus [14] = assay: Toxicity in CD-1 mouse assessed as motor impairment at 5 to 10 mg/kg, sc treated 30 mins prior to test by rotarod test; type: organism-based; conditions: in vivo, 0.5 h

Sequence of Kappa-type opioid receptor (Homo sapiens) (P41145 whole entry): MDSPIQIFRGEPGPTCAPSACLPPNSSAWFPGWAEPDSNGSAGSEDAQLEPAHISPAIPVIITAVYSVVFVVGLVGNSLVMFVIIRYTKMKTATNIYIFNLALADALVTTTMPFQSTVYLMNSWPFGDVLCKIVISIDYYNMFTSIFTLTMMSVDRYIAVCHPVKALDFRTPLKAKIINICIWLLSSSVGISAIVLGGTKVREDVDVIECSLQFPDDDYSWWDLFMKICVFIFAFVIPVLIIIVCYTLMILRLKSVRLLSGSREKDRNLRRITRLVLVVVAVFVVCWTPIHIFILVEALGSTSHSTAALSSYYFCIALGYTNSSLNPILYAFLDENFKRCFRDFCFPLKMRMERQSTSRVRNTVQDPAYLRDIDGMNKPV

## Oc1cccc(CCN(CCc2cccc(O)c2)CC2CCCC2)c1
[1]
  Efficacy: 80.4%
Mus musculus [2]
  inhibition: Dose-dependent effect

## CC(C)CCN(CCc1ccccc1)CCc1cccc(O)c1
Mus musculus [2]
  inhibition: Dose-dependent effect

## Oc1cccc(CCN(CCc2cccc(O)c2F)CC2CCC2)c1
Mus musculus [2]
  inhibition: Dose-dependent effect

## c1ccc(CCN(CCc2ccccc2)CC2CCC2)cc1
[1]
  Efficacy: 91.9%

## Cl.Oc1cccc(CCN(CCc2ccccc2)CC2CCCCC2)c1
Mus musculus [3]
  inhibition: inactive
Mus musculus [4]
  Activity: Non-Toxic
Mus musculus [2]
  inhibition: Dose-dependent effect

## Oc1cccc(CCN(CCc2ccccc2)CC2CC2)c1
Mus musculus [5]
  inhibition: inactive
Mus musculus [6]
  Activity: Non-Toxic
Mus musculus [2]
  inhibition: Dose-dependent effect

## Oc1cccc(CCN(CCc2cccc(O)c2)CC2CC2)c1
Mus musculus [2]
  inhibition: Dose-dependent effect

## CC(C)CCN(CCc1cccc(O)c1)CCc1cccc(O)c1
Mus musculus [2]
  inhibition: Dose-dependent effect

## Oc1ccc(CCN(CCc2cccc(O)c2)CC2CC2)cc1
[7]
  Ke: 24.3 nM
Mus musculus [8]
  inhibition: inactive
Mus musculus [9]
  inhibition: Active

## Oc1cccc(CCN(CCc2ccccc2)Cc2ccccc2)c1
[1]
  Efficacy: 79.5%
Mus musculus [2]
  inhibition: Dose-dependent effect

## Cl.Oc1cccc(CCN(CCc2ccccc2)CC2CCCCC2)c1F
Mus musculus [10]
  Activity: Non-Toxic
[1]
  Efficacy: 88.9%
Mus musculus [2]
  inhibition: Dose-dependent effect

## Cl.Oc1cccc(CCN(CCc2ccccc2)CC2CCCC2)c1
Mus musculus [11]
  inhibition: inactive
[1]
  Efficacy: 82.8%
Mus musculus [12]
  Activity: Non-Toxic
Mus musculus [2]
  inhibition: Dose-dependent effect

## C=CCN(CCc1ccc(O)cc1)CCc1cccc(O)c1
[1]
  Efficacy: 29.8%

## Cl.Oc1cccc(CCN(CCc2ccccc2)CC2CCC2)c1F
[1]
  Efficacy: 66.1%
Mus musculus [13]
  Activity: Non-Toxic
Mus musculus [2]
  inhibition: Dose-dependent effect

## Oc1cccc(CCN(CCc2ccccc2)CC2CCC2)c1
Mus musculus [14]
  Activity: Non-Toxic

## Oc1ccc(CCN(CCc2cccc(O)c2)CC2CCC2)cc1
Mus musculus [2]
  inhibition: Dose-dependent effect

## Oc1ccc(CCN(CCc2cccc(O)c2F)CC2CCC2)cc1
Mus musculus [2]
  inhibition: Dose-dependent effect

## Oc1ccc(CCN(CCc2cccc(O)c2)CC2CCCCC2)cc1
[1]
  Efficacy: 84.3%
Mus musculus [2]
  inhibition: Dose-dependent effect

## Oc1cccc(CCN(CCc2cccc(O)c2)CC2CCC2)c1
Mus musculus [2]
  inhibition: Dose-dependent effect

## Oc1cccc(CCN(CCc2cccc(O)c2)CC2CCCCC2)c1
[1]
  Efficacy: 91.1%
Mus musculus [2]
  inhibition: Dose-dependent effect
